# Data taken from ChEMBL document CHEMBL3875199, “Photodynamic effect of meso-(aryl)porphyrins and meso-(1-methyl-4-pyridinium)porphyrins on HaCaT keratinocytes” (Bioorg Med Chem Lett, 2017).
# pIC50: −log10 of the molar value.
# Columns and labels:
# [1] = Phototoxicity against human HaCaT cells assessed as cell viability at 1 uM after irradiation with light at 180 J/cm'2 for 30 mins by MTT assay; assay type: functional; details: light or radiation study, 0.5 h, read-out: Activity
# Method in brief: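 HaCaT screen at 1 µM porphyrin. Light 100 mW/cm² for 30 min (fluence 180 J/cm²). Viability by MTT, given as percent.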
# [2] = Photostability of compound in aqueous media assessed as amount of soret band remaining after irradiation with white light at 100 mW/cm'2 for 30 mins by UV-spectrophotometric analysis; assay type: physicochemical; details: read-out: Stability
# Method in brief: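 Porphyrin in aqueous medium under white light, 100 mW/cm², sampled at intervals up to 30 min. Soret band absorbance tracked and given as percent remaining of the original.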
# [3] = Induction of singlet oxygen production assessed as amount of DPiBF remaining after irradiation with light at 9 mW/cm'2 for 30 mins by DPiBF photooxidation based spectrophotometric analysis (reference value: 80%); assay type: physicochemical; details: 0.5 h
# Method in brief: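 Singlet oxygen measured by DPiBF photooxidation in DMF. Light at 9 mW/cm² for 30 min. DPiBF absorbance at 415 nm reported as percent of the starting value.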
# [4] = Phototoxicity against human HaCaT cells assessed as reduction in cell viability after irradiation with white light at 120 J/cm'2 for 20 mins by MTT assay; assay type: functional, cell-based; details: light or radiation study
# Method in brief: (§1)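 HaCaT PDT at 0.01, 0.03, 0.1, 0.3 and 1 µM porphyrin (untreated control as 0). Light 100 mW/cm² for 20 min (fluence 120 J/cm²). Viability by MTT. IC50 estimated from the roughly linear concentration–viability relationship.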
# [5] = Dark toxicity against human HaCaT cells assessed as reduction in cell viability at >0.1 uM after 24 hrs by MTT assay; assay type: cell-based
# Method in brief: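 HaCaT keratinocytes held with porphyrin in the dark for 24 h, no light exposure, over 0.01–1 µM (untreated control as 0). Viability read by MTT.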
# [6] = Phototoxicity against human HaCaT cells assessed as cell viability at 0.01 uM after irradiation with white light at 120 J/cm'2 for 20 mins by MTT assay; assay type: functional; details: light or radiation study, read-out: Activity; method in brief: as §1
remaining at 0.5 h [2],Activity [3],SMILES,viability at 1 µM [1],pIC50 [4],Activity [5],viability at 0.01 µM [6]
96%,59%,Nc1ccc(-c2c3nc(c(-c4ccccc4)c4ccc([nH]4)c(-c4ccccc4)c4nc(c(-c5ccccc5)c5ccc2[nH]5)C=C4)C=C3)cc1,100%,–,–,–
97%,28%,COc1ccc(-c2c3nc(c(-c4ccc(OC)cc4)c4ccc([nH]4)c(-c4ccc(OC)cc4)c4nc(c(-c5ccc(OC)cc5)c5ccc2[nH]5)C=C4)C=C3)cc1,100%,–,–,–
97%,28%,O=[N+]([O-])c1ccc(-c2c3nc(c(-c4ccccc4)c4ccc([nH]4)c(-c4ccc([N+](=O)[O-])cc4)c4nc(c(-c5ccccc5)c5ccc2[nH]5)C=C4)C=C3)cc1,95.2%,–,–,–
–,25%,C1=Cc2nc1c(-c1ccc3ccccc3c1)c1ccc([nH]1)c(-c1ccc3ccccc3c1)c1nc(c(-c3ccc4ccccc4c3)c3ccc([nH]3)c2-c2ccc3ccccc3c2)C=C1,100%,–,–,–
–,13%,C[n+]1ccc(-c2c3nc(c(-c4ccccc4)c4ccc([nH]4)c(-c4ccccc4)c4nc(c(-c5ccccc5)c5ccc2[nH]5)C=C4)C=C3)cc1.[I-],29.4%,6.22,–,–
96%,33%,O=[N+]([O-])c1ccc(-c2c3nc(c(-c4ccccc4)c4ccc([nH]4)c(-c4ccccc4)c4nc(c(-c5ccccc5)c5ccc2[nH]5)C=C4)C=C3)cc1,92.8%,–,–,–

# More lines, now with the values behind:
SMILES,remaining at 0.5 h [2],Activity [3],viability at 1 µM [1],pIC50 [4],Activity [5],viability at 0.01 µM [6]
Clc1ccc(-c2c3nc(c(-c4ccc(Cl)cc4)c4ccc([nH]4)c(-c4ccc(Cl)cc4)c4nc(c(-c5ccc(Cl)cc5)c5ccc2[nH]5)C=C4)C=C3)cc1,–,–,100%,–,–,–
C[n+]1ccc(-c2c3nc(c(-c4cc[n+](C)cc4)c4ccc([nH]4)c(-c4cc[n+](C)cc4)c4nc(c(-c5cc[n+](C)cc5)c5ccc2[nH]5)C=C4)C=C3)cc1.[I-].[I-].[I-].[I-],98%,22%,26.6%,7.23,–,–
Cc1ccc(-c2c3nc(c(-c4ccc(C)cc4)c4ccc([nH]4)c(-c4ccc(C)cc4)c4nc(c(-c5ccc(C)cc5)c5ccc2[nH]5)C=C4)C=C3)cc1,–,–,100%,–,–,–
CC(=O)Oc1ccc(-c2c3nc(c(-c4ccc(OC(C)=O)cc4)c4ccc([nH]4)c(-c4ccc(OC(C)=O)cc4)c4nc(c(-c5ccc(OC(C)=O)cc5)c5ccc2[nH]5)C=C4)C=C3)cc1,83%,29%,100%,–,–,–
C[n+]1ccc(-c2c3nc(c(-c4ccccc4)c4ccc([nH]4)c(-c4ccccc4)c4nc(c(-c5cc[n+](C)cc5)c5ccc2[nH]5)C=C4)C=C3)cc1.[I-].[I-],92%,20%,23.2%,7.28,Toxic,69%
C[n+]1ccc(-c2c3nc(c(-c4cc[n+](C)cc4)c4ccc([nH]4)c(-c4cc[n+](C)cc4)c4nc(c(-c5ccccc5)c5ccc2[nH]5)C=C4)C=C3)cc1.[I-].[I-].[I-],97%,12%,23.9%,7.17,–,–
C[n+]1ccc(Sc2c(F)c(F)c(-c3c4nc(c(-c5c(F)c(F)c(Sc6cc[n+](C)cc6)c(F)c5F)c5ccc([nH]5)c(-c5c(F)c(F)c(Sc6cc[n+](C)cc6)c(F)c5F)c5nc(c(-c6c(F)c(F)c(Sc7cc[n+](C)cc7)c(F)c6F)c6ccc3[nH]6)C=C5)C=C4)c(F)c2F)cc1.[I-].[I-].[I-].[I-],89%,25%,20.3%,6.62,–,–
C[n+]1ccc(-c2c3nc(c(-c4ccccc4)c4nc(c(-c5cc[n+](C)cc5)c5ccc([nH]5)c(-c5ccccc5)c5ccc2[nH]5)C=C4)C=C3)cc1.[I-].[I-],91%,18%,19.5%,6.87,–,–
C1=Cc2nc1c(-c1ccccc1)c1ccc([nH]1)c(-c1ccccc1)c1nc(c(-c3ccccc3)c3ccc([nH]3)c2-c2ccccc2)C=C1,–,–,100%,–,–,–
O=S(=O)([O-])c1ccc(-c2c3nc(c(-c4ccc(S(=O)(=O)[O-])cc4)c4ccc([nH]4)c(-c4ccc(S(=O)(=O)[O-])cc4)c4nc(c(-c5ccc(S(=O)(=O)[O-])cc5)c5ccc2[nH]5)C=C4)C=C3)cc1.[Na+].[Na+].[Na+].[Na+],91%,24%,76.1%,–,–,–
